Screening data deposited in PubChem BioAssay by several laboratories.
XiGFP reactiv = activators of inactive X chromosome reactivation, primary screen, imaging, XiGFP fibroblasts, GFP high-content imaging, set 2 | XiGFP mouse fibroblasts, % GFP-positive cells imaging, 3 d; cells co-treated with 5-aza-dC sensitizer; scaled so ellipticine positive control = 100% | hit rate 0.055% among 360,000 | activation, % at 7.58 µM | AID 743238, 2013;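 active = mean normalized replicate activation at least 10% and every replicate at or above 10%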
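Schedule: 3 d treatment, 15 min room-temperature fixation; system: 68-5-11 XiGFP fibroblast line; buffer or medium: DMEM plus 5-aza-dC sensitizer; control set: ellipticine 6 µM positive control; compound: one concentration, pinned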
LGR2 antag = inhibitors of bursicon-induced LGR2 CRE-luciferase signal, primary screen, cell-based, HEK293, CRE-luciferase reporter, bursicon stimulation; bursicon-stimulated, 4 h; inhibition, % at 9.99 µM; hit rate 0.35% among 380,000;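 active = drop in luminescence signal, shown as inhibition above about 50% in the replicate tests, limit read from the data, passing the limit was not always enough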;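 note: agonist challenge used bursicon conditioned medium at about half maximal strength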
TWEAK Fn14 block = inhibitors of TWEAK-Fn14 signaling, primary screen, luciferase reporter cells, uHTS; TWEAK-stimulated Fn14 reporter cells, luciferase luminescence, 8 h; AID 1159606, 2016; hit rate 2% among 360,000; inhibition, % at 10 µM; in the data active = inhibition above about 50%
FN deposit inh = inhibitors of fibronectin matrix deposition, primary screen, AH1F cells, Alexa488-fibronectin fluorescence, plate reader; hit rate 0.086% among 350,000; AH1F fibroblasts, overnight; AID 743247, 2014; inhibition, % at 12.6 µM;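 active = mean inhibition across replicates of 30% or more, regardless of how many single replicates reach that level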
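Test system: AH1F fibroblast monolayer depositing Alexa488-labelled fibronectin into matrix. Input: 10000 cells per well. Technique: fluorescence, ex 485 nm, em 525 nm. Buffer or medium: DMEM plus 2% serum, read in PBS. Timing: 1 h cell adhesion before compound, then overnight fibronectin incubation. Compound: single dose, pinned. Read-out basis: inhibition from reduced deposited-fibronectin fluorescence.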
TROY NFkB inh = inhibitors of TROY-driven NF-kB signaling, primary screen, Q293 LMP1-TROYcd cells, NF-kB luciferase, uHTS | Q293 LMP1-TROYcd NF-kB luciferase reporter, 4 h | inhibition, % at 10 µM | hit rate 0.98% among 360,000 | AID 1347056, 2019;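 active = compounds whose plate-normalised and pattern-corrected inhibition of the luciferase reporter signal at the single screening dose is 50% or more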
EWS-Fli inh = EWS/Fli-driven NR0B1 reporter inhibitors, primary screen, A673 cells, NR0B1 luciferase, luminescence, MLPCN library | viability-normalised | inhibition, % at 12.6 µM | hit rate 0.67% among 350,000 | AID 651661, 2012;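 active = mean inhibition of at least 50% after viability correction, with every replicate also passing that limit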;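 note: firefly luciferase signal divided by Alamar Blue viability fluorescence both relative to DMSO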
A number is an active result. Rows were chosen to be rich in hits. Some 2.3% of all compounds tested hit in one or more screens of this group.

C[C@H](CO)N1C[C@H](C)[C@H](CN(C)S(=O)(=O)c2cccs2)Oc2c(NC(=O)C3CC3)cccc2C1=O was read as XiGFP reactiv inactive, LGR2 antag inactive and EWS-Fli inh inactive.
Screening NC(=O)c1ccccc1N/C=C/C(=O)c1ccc(Cl)cc1 returned TWEAK Fn14 block inactive, FN deposit inh inactive and TROY NFkB inh inactive.
For COc1ccccc1NC(=O)Cc1cccc2ccccc12 the results were XiGFP reactiv inactive, LGR2 antag inactive, TWEAK Fn14 block inactive, FN deposit inh inactive, TROY NFkB inh inactive and EWS-Fli inh inactive.
For S=C(NCc1ccccc1)Nc1cccc2cnccc12 the results were XiGFP reactiv inactive, LGR2 antag inactive, TWEAK Fn14 block 77, FN deposit inh inactive and TROY NFkB inh inactive.
`CCOc1ccc(C(=O)N/N=C/c2cccc3cccnc23)cc1` gave TWEAK Fn14 block inactive and TROY NFkB inh inactive.
`CCOC(=O)c1ccc(-c2c(-c3ccccc3OC)sc3ccc(OC)cc23)cc1F` gave XiGFP reactiv inactive, TWEAK Fn14 block inactive, FN deposit inh inactive, TROY NFkB inh 53 and EWS-Fli inh inactive.
Screening O=C(Nc1cccc([N+](=O)[O-])c1)c1ccncc1 returned XiGFP reactiv inactive, LGR2 antag inactive, TWEAK Fn14 block inactive, FN deposit inh inactive and TROY NFkB inh inactive.
For CC(C)CC#Cc1cnc2c(c1)C(=O)N([C@@H](C)CO)C[C@@H](C)[C@H](CN(C)S(=O)(=O)c1cn(C)cn1)O2 the results were XiGFP reactiv inactive, LGR2 antag inactive, FN deposit inh inactive and EWS-Fli inh inactive.
Screening Cc1nn(Cc2ccc(Cl)c(Cl)c2)c(C)c1NC(=O)c1sc2ccccc2c1Cl returned TWEAK Fn14 block 58, FN deposit inh inactive and TROY NFkB inh inactive.
`C[C@H](CO)N1C[C@H](C)[C@@H](CN(C)Cc2ccc(Cl)c(Cl)c2)Oc2ccc(NS(=O)(=O)c3cn(C)cn3)cc2C1=O` gave XiGFP reactiv inactive, LGR2 antag inactive and EWS-Fli inh inactive.
Screening COc1ccc(NC(=O)N(C)C[C@H]2OCc3ccccc3-c3ccccc3C(=O)N([C@@H](C)CO)C[C@H]2C)cc1 returned XiGFP reactiv inactive, LGR2 antag inactive, FN deposit inh inactive and EWS-Fli inh inactive.
For C[C@@H]1CCCCO[C@@H](CN(C)Cc2ccncc2)[C@H](C)CN([C@H](C)CO)C(=O)c2cc(NC(=O)C3CCCCC3)ccc2O1 the results were XiGFP reactiv inactive, LGR2 antag inactive and EWS-Fli inh inactive.
`COc1cc2cc(NC(C)=O)cc(NCc3ccccc3)c2cc1OC` gave XiGFP reactiv inactive, LGR2 antag inactive, TWEAK Fn14 block inactive, FN deposit inh inactive, TROY NFkB inh 59 and EWS-Fli inh inactive.
For O=C(N/N=C/c1cn(Cc2ccccc2)c2ccccc12)c1cccnc1 the results were XiGFP reactiv inactive, LGR2 antag inactive, TWEAK Fn14 block 53.6, FN deposit inh inactive, TROY NFkB inh inactive and EWS-Fli inh inactive.
`O=C(Nc1cc(-c2ccccc2)nn1C1CCCCC1)c1ccc(Cl)cc1` gave XiGFP reactiv inactive, LGR2 antag inactive, TWEAK Fn14 block inactive, FN deposit inh inactive, TROY NFkB inh 53.7 and EWS-Fli inh inactive.
For C[C@@H]1CCCCO[C@H](CN(C)CC2CCCCC2)[C@H](C)CN([C@@H](C)CO)C(=O)c2cc(NS(=O)(=O)c3ccc(F)cc3)ccc2O1 the results were XiGFP reactiv inactive, LGR2 antag inactive and EWS-Fli inh 67.4.
`O=C(Nc1nccs1)c1sc2ccccc2c1Cl` gave TWEAK Fn14 block 67 and TROY NFkB inh inactive.
`CCN(CC)S(=O)(=O)c1cccc(NC(=O)COC(=O)c2[nH]c(C)c(C(C)=O)c2C)c1` gave XiGFP reactiv inactive, LGR2 antag inactive, TWEAK Fn14 block 65, FN deposit inh inactive, TROY NFkB inh inactive and EWS-Fli inh inactive.
O=C(CSc1cccc[n+]1[O-])NN(c1ccccc1)c1ccccc1 was read as XiGFP reactiv inactive, LGR2 antag inactive, TWEAK Fn14 block 83, FN deposit inh inactive, TROY NFkB inh inactive and EWS-Fli inh inactive.
Screening O=C(Nc1nc2ccccc2[nH]1)c1ccccc1 returned TWEAK Fn14 block 79 and TROY NFkB inh inactive.
For COc1ccc(NC(=O)C(=O)NCC2CCCN2S(=O)(=O)c2ccc(C)cc2)cc1 (stereo unspecified) the results were XiGFP reactiv inactive, LGR2 antag inactive, TWEAK Fn14 block inactive, TROY NFkB inh inactive and EWS-Fli inh 56.
Screening C[C@H](CO)N1C[C@H](C)[C@@H](CN(C)Cc2ccc(Cl)c(Cl)c2)OCCCC[C@H](C)Oc2ccc(NS(=O)(=O)c3cn(C)cn3)cc2C1=O returned XiGFP reactiv inactive, LGR2 antag inactive and EWS-Fli inh inactive.
Cc1ccc(S(=O)(=O)N[C@H]2CC[C@@H](CCNC(=O)c3ccc4c(c3)OCO4)O[C@H]2CO)cc1 was read as XiGFP reactiv inactive, LGR2 antag inactive and EWS-Fli inh inactive.
Screening COc1cc(CCC(=O)Nc2nnc(C)s2)cc(OC)c1OC returned XiGFP reactiv inactive, LGR2 antag inactive, TWEAK Fn14 block inactive, FN deposit inh inactive, TROY NFkB inh inactive and EWS-Fli inh 51.5.
COc1ccc(NC(=O)Nc2cccc(OC)c2)cc1 was read as TWEAK Fn14 block inactive, FN deposit inh inactive and TROY NFkB inh inactive.
CC(=O)c1ccc(N=Nc2ccc(N)cc2)cc1 was read as XiGFP reactiv inactive, LGR2 antag 64, TWEAK Fn14 block 69, FN deposit inh inactive, TROY NFkB inh inactive and EWS-Fli inh inactive.
Screening Cc1ccc(S(=O)(=O)Nc2ccc3c(c2)C(=O)c2ccccc2-3)cc1 returned XiGFP reactiv inactive, LGR2 antag inactive, TWEAK Fn14 block inactive, FN deposit inh inactive, TROY NFkB inh 53 and EWS-Fli inh inactive.
Nc1nc(CCl)nc(Nc2ccc3ccccc3c2)n1 was read as XiGFP reactiv inactive, LGR2 antag inactive, TWEAK Fn14 block inactive, FN deposit inh inactive, TROY NFkB inh inactive and EWS-Fli inh 52.5.
For COc1cc2oc(=O)cc(-c3ccc(-c4ccc(CO)cc4)cc3)c2c(OC)c1OC the results were XiGFP reactiv inactive, LGR2 antag inactive, TWEAK Fn14 block 65.6, TROY NFkB inh inactive and EWS-Fli inh inactive.
Screening CC(C)NC(=O)N(C)C[C@H]1Oc2c(NC(=O)NC3CCCCC3)cccc2C(=O)N([C@@H](C)CO)C[C@H]1C returned XiGFP reactiv inactive, LGR2 antag inactive and EWS-Fli inh inactive.
